From the array DNA melting data of Ke et al. (doi:10.1101/2024.01.08.574731) come the findings set out here.

Data set [1] in a line: folding enthalpy; higher = less favourable; fluorescence melt of hairpins on a sequencing array, two-state fit. The note with it: sodium 0.088 M. The method in brief: (§1)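 Folding enthalpy and melting temperature were estimated with bootstrapped two-state fits and combined across four replicates by inverse-variance weighting, with fitted temperatures raised by 9.35 °C to match UV melts. The data were Cy3 fluorescence of library hairpins, with annealed Cy3 and quencher oligos, on a sequenced MiSeq flow cell in 50 mM Na-HEPES pH 8.0, 25 mM NaCl, imaged in 2.5 °C steps up to 60 °C and normalised to pre-quench Cy3 and control constructs.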

Data set [2] can be described thus: melting temperature; fluorescence melt of hairpins on a sequencing array, two-state fit, raised by 9.35 °C to match UV melts. The note with it: sodium 0.088 M. The method in brief:
as §1

With GATCTATATATAGATC ((((((....)))))), in data set [1], the folding enthalpy is -46.8 kcal/mol. The Tm in data set [2] was 46.4 °C.

As to GATCTATATTAGATC ((((((...)))))), the folding enthalpy in data set [1] was -26.1 kcal/mol. For the same sequence, in data set [2], the Tm was found to be 40.9 °C.

As for GATCTATCCATAGATC ((((((....)))))), the folding enthalpy in data set [1] was -38.1 kcal/mol. Moreover, the Tm in data set [2] was 46.5 °C.

Take GATCTATCCTAGATC ((((((...)))))): in data set [1], the folding enthalpy was -30.6 kcal/mol. Further, the Tm in data set [2] was found to be 41.1 °C.

As for GATCTATCTTAGATC ((((((...)))))), in data set [1], the folding enthalpy is -24.6 kcal/mol. In addition, in data set [2], the Tm came out at 41.4 °C.

Turning to GATCTATGAGTAGATC ((((((....)))))), the folding enthalpy in data set [1] is -40.3 kcal/mol. In addition, the Tm in data set [2] was found to be 45.5 °C.

GATCTATGGATAGATC ((((((....)))))): in data set [1], the folding enthalpy was -29.5 kcal/mol. Moreover, the Tm in data set [2] stood at 43 °C.

On to GATCTATGGCTAGATC ((((((....)))))), for which the folding enthalpy in data set [1] is -30.1 kcal/mol. Besides, the Tm in data set [2] stood at 37.6 °C.

Turning to GATCTATGGGTAGATC ((((((....)))))), in data set [1], the folding enthalpy is -33.2 kcal/mol. The Tm in data set [2] was determined as 45.6 °C.

As to GATCTATTACTAGATC ((((((....)))))), in data set [1], the folding enthalpy is -32.4 kcal/mol. The Tm in data set [2] turned out to be 39.2 °C.

On to GATCTATTCTAGATC ((((((...)))))), for which the folding enthalpy in data set [1] is -27.6 kcal/mol. In addition, in data set [2], the Tm was 41.3 °C.

With GATCTATTGCTAGATC ((((((....)))))), the folding enthalpy in data set [1] is -32.8 kcal/mol. The Tm in data set [2] was determined as 40.5 °C.

For GATCTCAAAGGAGATC ((((((....)))))), in data set [1], the folding enthalpy is -33.4 kcal/mol. For the same sequence, the Tm in data set [2] was 48.2 °C.

Regarding GATCTCAAGTGAGATC ((((((....)))))), the folding enthalpy in data set [1] was -34.5 kcal/mol. In addition, in data set [2], the Tm amounted to 51.5 °C.

As to GATCTCACAGAGATC ((((((...)))))), the folding enthalpy in data set [1] is -39.3 kcal/mol. Further, the Tm in data set [2] turned out to be 56.1 °C.

As for GATCTCACGTGAGATC ((((((....)))))), the folding enthalpy in data set [1] was -54.2 kcal/mol. Moreover, the Tm in data set [2] was 55.1 °C.

With GATCTCAGCGAGATC ((((((...)))))), the folding enthalpy in data set [1] is -35.3 kcal/mol. The Tm in data set [2] was 56.6 °C.

Turning to GATCTCAGCTGAGATC ((((((....)))))), the folding enthalpy in data set [1] was -46.8 kcal/mol. Also, the Tm in data set [2] was found to be 54.9 °C.

On to GATCTCATCAGAGATC ((((((....)))))), for which the folding enthalpy in data set [1] was -35.2 kcal/mol. Moreover, in data set [2], the Tm is 55.6 °C.

Turning to GATCTCATCCGAGATC ((((((....)))))), in data set [1], the folding enthalpy is -39.2 kcal/mol. In data set [2], the Tm stood at 53.2 °C.

On to GATCTCCAGGAGATC ((((((...)))))), for which the folding enthalpy in data set [1] is -37.3 kcal/mol. Moreover, the Tm in data set [2] turned out to be 52.3 °C.

As for GATCTCCAGGGAGATC ((((((....)))))), in data set [1], the folding enthalpy was -36.5 kcal/mol. For the same sequence, the Tm in data set [2] was determined as 55 °C.

GATCTCCATTGAGATC ((((((....)))))): in data set [1], the folding enthalpy was -33.7 kcal/mol. The Tm in data set [2] came to 52.3 °C.

GATCTCCCAGGAGATC ((((((....)))))): the folding enthalpy in data set [1] is -36.4 kcal/mol. In addition, the Tm in data set [2] is 56.8 °C.

Regarding GATCTCCCTAGAGATC ((((((....)))))), the folding enthalpy in data set [1] is -36.2 kcal/mol. Further, the Tm in data set [2] is 55.7 °C.

On to GATCTCCGACGAGATC ((((((....)))))), for which the folding enthalpy in data set [1] is -38.1 kcal/mol. For the same sequence, the Tm in data set [2] is 50 °C.

Regarding GATCTCCGATGAGATC ((((((....)))))), the folding enthalpy in data set [1] was -31.3 kcal/mol. The Tm in data set [2] worked out at 50.7 °C.

Consider GATCTCCGCCGAGATC ((((((....)))))), for which the folding enthalpy in data set [1] is -49.6 kcal/mol. The Tm in data set [2] is 50.9 °C.

For GATCTCCGCGAGATC ((((((...)))))), the folding enthalpy in data set [1] is -44.8 kcal/mol. In data set [2], the Tm was 55.4 °C.

For the sequence GATCTCCGGCGAGATC ((((((....)))))), the folding enthalpy in data set [1] is -27.1 kcal/mol. Further, the Tm in data set [2] worked out at 50.7 °C.

Regarding GATCTCCGGGGAGATC ((((((....)))))), the folding enthalpy in data set [1] is -43.9 kcal/mol. Moreover, the Tm in data set [2] came out at 55.7 °C.

As for GATCTCCGTGAGATC ((((((...)))))), in data set [1], the folding enthalpy was -36.2 kcal/mol. Also, the Tm in data set [2] amounted to 56.3 °C.

Consider GATCTCCGTGGAGATC ((((((....)))))), for which the folding enthalpy in data set [1] was -47.9 kcal/mol. Besides, the Tm in data set [2] was 59.2 °C.

As for GATCTCCTAGGAGATC ((((((....)))))), the folding enthalpy in data set [1] is -36 kcal/mol. Besides, the Tm in data set [2] turned out to be 57.8 °C.

Take GATCTCCTCGGAGATC ((((((....)))))): the folding enthalpy in data set [1] was -52.8 kcal/mol. The Tm in data set [2] was found to be 58 °C.

For GATCTCCTGAGAGATC ((((((....)))))), the folding enthalpy in data set [1] was -39 kcal/mol. Besides, the Tm in data set [2] is 53.2 °C.

For GATCTCCTGGGAGATC ((((((....)))))), the folding enthalpy in data set [1] was -43.3 kcal/mol. In data set [2], the Tm was 56.5 °C.

With GATCTCCTTTGAGATC ((((((....)))))), in data set [1], the folding enthalpy is -39.6 kcal/mol. Moreover, the Tm in data set [2] was determined as 51.7 °C.
